Measured values: ChEMBL document CHEMBL2413060, “Synthesis, biological evaluation and molecular docking studies of some pyrimidine derivatives” (2013)

Key:
Format in all cases: functional
Shigella flexneri = assay: Antibacterial activity against Shigella flexneri ATCC 15391 assessed as diameter of inhibition zone at 1 mg/ml after 24 hrs by cup diffusion method (reference value: 17 mm); details: ATCC 15391, 24 h, read-out: DIZ
Pseudomonas aeruginosa = assay: Antibacterial activity against Pseudomonas aeruginosa ATCC 9027 assessed as diameter of inhibition zone at 1 mg/ml after 24 hrs by cup diffusion method (reference value: 16 mm); details: ATCC 9027, 24 h, read-out: DIZ
MDA-MB-468 [1] = assay: Cytotoxicity against human MDA-MB-468 cells
Procedure, shortened: (§1)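 Five-dose in vitro screen on the full sixty human tumour cell line panel. Three response parameters derived per cell line: GI50, TGI and LC50, given in μM.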

BT-549 = assay: Cytotoxicity against human BT549 cells
MDA-MB-231 = assay: Cytotoxicity against human MDA-MB-231 cells; procedure, shortened: as §1
MCF7 = assay: Cytotoxicity against human MCF7 cells; procedure, shortened: as §1
UO-31 [2] = assay: Cytotoxicity against human UO31 cells
Procedure, shortened: (§2)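 Five-dose in vitro screen across the full sixty-cell human tumour line panel. Three response parameters were derived from the dose-response data: GI50, TGI and LC50, expressed in μM/l.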

TK-10 = assay: Cytotoxicity against human TK10 cells; procedure, shortened: as §2
CAKI-1 = assay: Cytotoxicity against human Caki1 cells
SK-OV-3 = assay: Cytotoxicity against human SKOV3 cells; procedure, shortened: as §1
OVCAR-4 = assay: Cytotoxicity against human OVCAR4 cells; procedure, shortened: as §1
OVCAR-3 = assay: Cytotoxicity against human OVCAR3 cells; procedure, shortened: as §1
UACC-62 [3] = assay: Cytotoxicity against human UACC62 cells; procedure, shortened: as §2
SK-MEL-5 = assay: Cytotoxicity against human SK-MEL-5 cells; procedure, shortened: as §1
M14 = assay: Cytotoxicity against human M14 cells
LOX IMVI = assay: Cytotoxicity against human LOXIMVI cells
SF-539 = assay: Cytotoxicity against human SF539 cells; procedure, shortened: as §1
SW-620 = assay: Cytotoxicity against human SW620 cells; procedure, shortened: as §1
HT-29 = assay: Cytotoxicity against human HT-29 cells
NCI-H522 = assay: Cytotoxicity against human NCI-H522 cells; procedure, shortened: as §1
HCC 2998 = assay: Cytotoxicity against human HCC2998 cells
NCI-H460 = assay: Cytotoxicity against human NCI-H460 cells; procedure, shortened: as §1
HOP-62 [4] = assay: Cytotoxicity against human HOP62 cells
HOP-92 = assay: Cytotoxicity against human HOP92 cells
[5] = Cytotoxicity against human EKVX cells
SR = assay: Cytotoxicity against human SR cells; procedure, shortened: as §1
A549 = assay: Cytotoxicity against human A549/ATCC cells
RPMI-8226 = assay: Cytotoxicity against human RPMI8226 cells; procedure, shortened: as §1
CCRF-CEM = assay: Cytotoxicity against human CCRF-CEM cells
MDA-MB-468 [6] = assay: Cytotoxicity against human MDA-MB-468 cells assessed as growth inhibition at 10 uM; details: read-out: GI
Procedure, shortened: (§3)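 Single-dose screen on human tumour cell lines. Growth of treated cells is expressed as percent of untreated growth, plotted as a mean graph, and reported as percent growth inhibition.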

Hs-578T = assay: Cytotoxicity against human Hs578T cells assessed as growth inhibition at 10 uM; details: read-out: GI
UO-31 [7] = assay: Cytotoxicity against human UO31 cells assessed as growth inhibition at 10 uM; details: read-out: GI
Procedure, shortened: (§4)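 Single-dose screen in a sixty-cell human tumour line panel; percent growth of treated cells relative to untreated was read and reported as percentage growth inhibition, shown as a mean graph. Compounds meeting the threshold inhibition criteria went on to five-dose testing.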

A498 = assay: Cytotoxicity against human A498 cells assessed as growth inhibition at 10 uM; details: read-out: GI
IGROV-1 = assay: Cytotoxicity against human IGROV1 cells assessed as growth inhibition at 10 uM; details: read-out: GI
UACC-62 [8] = assay: Cytotoxicity against human UACC62 cells assessed as growth inhibition at 10 uM; details: read-out: GI; procedure, shortened: as §4
SNB-75 = assay: Cytotoxicity against human SNB75 cells assessed as growth inhibition at 10 uM; details: read-out: GI; procedure, shortened: as §3
SF-295 = assay: Cytotoxicity against human SF295 cells assessed as growth inhibition at 10 uM; details: read-out: GI; procedure, shortened: as §3
HOP-62 [9] = assay: Cytotoxicity against human HOP62 cells assessed as growth inhibition at 10 uM; details: read-out: GI
[10] = read-out: LC50 (the source's name)

Q: Which zone of inhibition at 1000 µg/mL (Shigella flexneri) does the source give for `N#Cc1c(-c2ccccc2)nc(SCC2CO2)nc1N1CCOCC1` (configuration not stated) here?
A: 18 mm

Q: What about the zone of inhibition at 1000 µg/mL (Pseudomonas aeruginosa) of the same molecule?
A: 17 mm

Q: What about the GI50 (MDA-MB-468 [1]) of the same molecule?
A: 4.82 µM

Q: And the TGI (MDA-MB-468 [1])?
A: > 100 µM

Q: And the CC50 (MDA-MB-468 [1]; [10])?
A: > 100 µM

Q: What about the GI50 (BT-549) of the same molecule?
A: 3.22 µM

Q: What about the TGI (BT-549) of the same molecule?
A: > 100 µM

Q: And the CC50 (BT-549; [10])?
A: > 100 µM

Q: And the GI50 (MDA-MB-231)?
A: 10 µM

Q: What about the TGI (MDA-MB-231) of the same molecule?
A: > 100 µM

Q: What about the CC50 (MDA-MB-231; [10]) of the same molecule?
A: > 100 µM

Q: And the GI50 (MCF7)?
A: 3.92 µM

Q: What about the TGI (MCF7) of the same molecule?
A: > 100 µM

Q: And the CC50 (MCF7; [10])?
A: > 100 µM

Q: And the GI50 (UO-31 [2])?
A: 7.57 µM

Q: What about the TGI (UO-31 [2]) of the same molecule?
A: > 100 µM

Q: And the CC50 (UO-31 [2]; [10])?
A: > 100 µM

Q: And the GI50 (TK-10)?
A: 4.63 µM

Q: What about the TGI (TK-10) of the same molecule?
A: > 100 µM

Q: What about the CC50 (TK-10; [10]) of the same molecule?
A: > 100 µM

Q: And the GI50 (CAKI-1)?
A: 0.635 µM

Q: And the TGI (CAKI-1)?
A: 31.4 µM

Q: And the CC50 (CAKI-1; [10])?
A: > 100 µM

Q: And the GI50 (SK-OV-3)?
A: 14.1 µM

Q: And the TGI (SK-OV-3)?
A: 75.2 µM

Q: And the CC50 (SK-OV-3; [10])?
A: > 100 µM

Q: What about the GI50 (OVCAR-4) of the same molecule?
A: 85.1 µM

Q: What about the TGI (OVCAR-4) of the same molecule?
A: > 100 µM

Q: What about the CC50 (OVCAR-4; [10]) of the same molecule?
A: > 100 µM

Q: What about the GI50 (OVCAR-3) of the same molecule?
A: 4.19 µM

Q: What about the TGI (OVCAR-3) of the same molecule?
A: 47.8 µM

Q: What about the CC50 (OVCAR-3; [10]) of the same molecule?
A: > 100 µM

Q: What about the GI50 (UACC-62 [3]) of the same molecule?
A: 3.12 µM

Q: What about the TGI (UACC-62 [3]) of the same molecule?
A: 75.5 µM

Q: And the CC50 (UACC-62 [3]; [10])?
A: > 100 µM

Q: And the GI50 (SK-MEL-5)?
A: 17 µM

Q: What about the TGI (SK-MEL-5) of the same molecule?
A: > 100 µM

Q: What about the CC50 (SK-MEL-5; [10]) of the same molecule?
A: > 100 µM

Q: And the GI50 (M14)?
A: 11.9 µM

Q: What about the TGI (M14) of the same molecule?
A: > 100 µM

Q: And the CC50 (M14; [10])?
A: > 100 µM

Q: And the GI50 (LOX IMVI)?
A: 6.48 µM

Q: What about the TGI (LOX IMVI) of the same molecule?
A: > 100 µM

Q: What about the CC50 (LOX IMVI; [10]) of the same molecule?
A: > 100 µM

Q: What about the GI50 (SF-539) of the same molecule?
A: 19.8 µM

Q: And the TGI (SF-539)?
A: > 100 µM

Q: And the CC50 (SF-539; [10])?
A: > 100 µM

Q: What about the GI50 (SW-620) of the same molecule?
A: 25 µM

Q: What about the TGI (SW-620) of the same molecule?
A: > 100 µM

Q: What about the CC50 (SW-620; [10]) of the same molecule?
A: > 100 µM

Q: And the GI50 (HT-29)?
A: 36.8 µM

Q: And the TGI (HT-29)?
A: > 100 µM

Q: What about the CC50 (HT-29; [10]) of the same molecule?
A: > 100 µM

Q: And the GI50 (NCI-H522)?
A: 72.5 µM

Q: And the TGI (NCI-H522)?
A: > 100 µM

Q: And the CC50 (NCI-H522; [10])?
A: > 100 µM

Q: What about the GI50 (HCC 2998) of the same molecule?
A: 0.253 µM

Q: And the TGI (HCC 2998)?
A: 18.2 µM

Q: And the CC50 (HCC 2998; [10])?
A: > 100 µM

Q: What about the GI50 (NCI-H460) of the same molecule?
A: 10.3 µM

Q: And the TGI (NCI-H460)?
A: > 100 µM

Q: And the CC50 (NCI-H460; [10])?
A: > 100 µM

Q: What about the GI50 (HOP-62 [4]) of the same molecule?
A: 4.34 µM

Q: And the TGI (HOP-62 [4])?
A: 75.3 µM

Q: What about the CC50 (HOP-62 [4]; [10]) of the same molecule?
A: > 100 µM

Q: And the GI50 (HOP-92)?
A: 2.44 µM

Q: What about the TGI (HOP-92) of the same molecule?
A: 8.7 µM

Q: What about the CC50 (HOP-92; [10]) of the same molecule?
A: > 100 µM

Q: What about the GI50 [5] of the same molecule?
A: 3.65 µM

Q: What about the TGI [5] of the same molecule?
A: > 100 µM

Q: And the CC50 [5, 10]?
A: > 100 µM

Q: What about the GI50 (SR) of the same molecule?
A: 33.3 µM

Q: What about the TGI (SR) of the same molecule?
A: > 100 µM

Q: And the CC50 (SR; [10])?
A: > 100 µM

Q: What about the GI50 (A549) of the same molecule?
A: 27.9 µM

Q: What about the TGI (A549) of the same molecule?
A: > 100 µM

Q: What about the CC50 (A549; [10]) of the same molecule?
A: > 100 µM

Q: And the GI50 (RPMI-8226)?
A: 14.1 µM

Q: What about the TGI (RPMI-8226) of the same molecule?
A: 91.8 µM

Q: And the CC50 (RPMI-8226; [10])?
A: > 100 µM

Q: And the GI50 (CCRF-CEM)?
A: > 100 µM

Q: And the TGI (CCRF-CEM)?
A: > 100 µM

Q: And the CC50 (CCRF-CEM; [10])?
A: > 100 µM

Q: And the inhibition of growth at 10 µM (MDA-MB-468 [6])?
A: 44.1%

Q: And the inhibition of growth at 10 µM (Hs-578T)?
A: 50%

Q: And the inhibition of growth at 10 µM (UO-31 [7])?
A: 70.5%

Q: And the inhibition of growth at 10 µM (A498)?
A: 115%

Q: And the inhibition of growth at 10 µM (IGROV-1)?
A: 61.9%

Q: And the inhibition of growth at 10 µM (UACC-62 [8])?
A: 48.1%

Q: What about the inhibition of growth at 10 µM (SNB-75) of the same molecule?
A: 65.9%

Q: And the inhibition of growth at 10 µM (SF-295)?
A: 90.9%

Q: And the inhibition of growth at 10 µM (HOP-62 [9])?
A: 45.7%
